The record followed here is ChEMBL document CHEMBL4052644, “Synthesis of novel benzylidene analogues of betulinic acid as potent cytotoxic agents” (Eur J Med Chem, 2017).

The test system of test [1] is MCF7. Briefly: Cytotoxicity against human MCF7 cells assessed as reduction in cell viability after 48 hrs by SRB assay. The format is functional, cell-based. The following applies: MCF7, 48 h. A digest of the protocol: (§1)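 SRB assay. Compounds active at 10 µM in the primary screen were retested at 1, 2.5 and 5 µM, and IC50 was calculated from these concentrations. The normal breast epithelial line fR2 was tested alongside the cancer lines.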
In general terms: Sulforhodamine B stains cellular protein and so reports cell mass.

A short description of test [2]: Selectivity index, ratio of IC50 for human FR2 cells to IC50 for human MCF7 cells. Format: functional. The method, boiled down:
(§2)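 Selectivity index is the IC50 in normal breast epithelial fR2 cells divided by the IC50 in each cancer line. All IC50 values come from the SRB assay.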

The subject of test [3] is MIA PaCa-2. Description: Growth inhibition of human MIAPaCa2 at 10 uM after 48 hrs by SRB assay relative to control. Format: functional. Conditions: MIA PaCa-2, 48 h, read-out: GI. A digest of the protocol:
(§3)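 Primary SRB screen of every compound at a single concentration of 10 µM. Growth inhibition is expressed relative to control.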

Test [4] in a line: Cytotoxicity against human FR2 cells assessed as reduction in cell viability after 48 hrs by SRB assay. Format: cell-based. Conditions: FR2, 48 h. The method, boiled down: as §1
Test [5] has as its system HCT-116. Briefly: Cytotoxicity against human HCT116 cells assessed as reduction in cell viability after 48 hrs by SRB assay. The format is functional, cell-based. Conditions: HCT-116, 48 h. A digest of the protocol: as §1
For test [6], the system named is PC-3. Briefly: Growth inhibition of human PC3 cells at 10 uM after 48 hrs by SRB assay relative to control. Format: functional. Conditions: PC-3, 48 h, read-out: GI. A digest of the protocol:
as §3

The nature of test [7]: Selectivity index, ratio of IC50 for human FR2 cells to IC50 for human HCT116 cells. Format: functional. The method, boiled down:
as §2

Test [8] concerns HCT-116. Briefly: Antiproliferative activity against human HCT116 cells assessed as reduction in colony formation after 14 days by crystal violet staining based clonogenic assay. The format is functional, cell-based. The method, boiled down:
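HCT 116 cells were treated at 0.7, 1.4 and 2.8 µM. Colonies formed over 14 days of treatment and were compared with untreated control.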

Test [9] relates to MCF7. Description: Growth inhibition of human MCF7 cells at 10 uM after 48 hrs by SRB assay relative to control. Format: functional. The following applies: MCF7, 48 h, read-out: GI. A digest of the protocol:
as §3

The test system of test [10] is HCT-116. Briefly: Induction of morphological changes in human HCT116 cells assessed as cell growth arrest after 24 hrs by phase contrast microscopic method. The format is functional, cell-based. A digest of the protocol:
(§4)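 HCT 116 cells were treated at 0.7, 1.4, 2.0 and 2.5 µM for 24 h, then examined under a phase contrast microscope for growth arrest and morphological change.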

Test [11] relates to PC-3. Description: Cytotoxicity against human PC3 cells assessed as reduction in cell viability after 48 hrs by SRB assay. Format: functional, cell-based. The following applies: PC-3, 48 h. The method, boiled down: as §1
A short description of test [12]: Selectivity index, ratio of IC50 for human FR2 cells to IC50 for human A549 cells. The format is functional. The method, boiled down:
as §2

In test [13] the test system is A549. Briefly: Growth inhibition of human A549 cells at 10 uM after 48 hrs by SRB assay relative to control. Format: functional. The following applies: A549, 48 h, read-out: GI. The method, boiled down: as §3
The subject of test [14] is MIA PaCa-2. Briefly: Cytotoxicity against human MIAPaCa2 cells assessed as reduction in cell viability after 48 hrs by SRB assay. Conditions: MIA PaCa-2, 48 h. The format is functional, cell-based. The method, boiled down:
as §1

Test [15] concerns HCT-116. Description: Induction of morphological changes in human HCT116 cells assessed as change in cell morphology after 24 hrs by phase contrast microscopic method. The format is functional, cell-based. The method, boiled down:
as §4

The nature of test [16]: Selectivity index, ratio of IC50 for human FR2 cells to IC50 for human MIAPaCa2 cells. Format: functional. A digest of the protocol: as §2
Test [17] concerns HCT-116. Briefly: Induction of mitochondrial membrane potential loss in human HCT116 cells after 24 hrs by rhodamine-123 dye based fluorescence microscopy. Format: functional, cell-based. A digest of the protocol:
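HCT-116 cells were treated at 0.7, 1.4, 2.0 and 2.5 µM and stained with rhodamine-123. Loss of membrane potential was read as a decrease in fluorescence compared with untreated cells.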

In test [18] the test system is HCT-116. Description: Antimigratory activity in human HCT116 cells assessed as inhibition of wound closure after 24 hrs by wound healing assay. The format is functional, cell-based. A digest of the protocol:
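HCT 116 monolayers were scratched, then treated at 1.4, 2.0 and 2.5 µM for 24 h. Wound area was measured at 0 and 24 h. Migration was derived from the recovered scratch area relative to 0 h and to the matching control.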

Test [19] concerns A549. Description: Cytotoxicity against human A549 cells assessed as reduction in cell viability after 48 hrs by SRB assay. The format is functional, cell-based. Conditions: A549, 48 h. A digest of the protocol:
as §1

For test [20], the system named is HCT-116. Description: Growth inhibition of human HCT116 cells at 10 uM after 48 hrs by SRB assay relative to control. Format: functional. The following applies: HCT-116, 48 h, read-out: GI. The method, boiled down:
as §3

Test [21] in a line: Selectivity index, ratio of IC50 for human FR2 cells to IC50 for human PC3 cells. The format is functional. A digest of the protocol:
as §2

In another test the test system is SK-MEL-2. Description: Cytotoxicity against human SK-MEL-2 cells assessed as reduction in cell viability. Format: functional, cell-based.
In a further test the test system is DLD-1. Description: Cytotoxicity against human DLD1 cells assessed as cell growth inhibition after 18 hrs. The format is functional, cell-based. The following applies: DLD-1, 18 h.
Test [22] has as its system A549. Briefly: Growth inhibition of human A549 cells after 18 hrs. The format is functional, cell-based. Conditions: A549, 18 h. The method, boiled down:
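Sulforhodamine B (SRB) assay on A-549 human lung cancer cells. Compounds were first screened at 10 µM. Those active at 10 µM were retested at 1, 2.5 and 5 µM, and IC50 was calculated from these concentrations.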

Molecules are shown by their SMILES.

Consider `C=C(C)[C@@H]1CC[C@]2(C(=O)O)CC[C@]3(C)[C@H](CC[C@@H]4[C@@]5(C)C/C(=C\c6ccc([N+](=O)[O-])cc6)[C@H](O)C(C)(C)[C@@H]5CC[C@]43C)[C@@H]12`, for which the half-inhibitory concentration (IC50) in the test on MCF7 [1] was 3.5 µM; in [4], 16.8 µM; in the test on HCT-116 [5], 1.36 µM; in the test on PC-3 [11] it was 1.6 µM; with MIA PaCa-2 [14], 3.2 µM; in the test on A549 [19], 1.5 µM. Also, the “Ratio IC50” value stood at 4.8 in [2]; 12.35 in [7]; 11.2 in [12]; 5.25 in test [16]; 10.5 in test [21]. In addition, the inhibition of growth at 10 µM came to 81% in the test on MIA PaCa-2 [3]; 56% in the test on PC-3 [6]; 85% in the test with MCF7 [9]; 73% with A549 [13]; 92% in the test with HCT-116 [20]. The inhibition entry in the test with HCT-116 [8] and in the test on HCT-116 [18] was “Dose-dependent effect” each time. In addition, the Activity result in the test on HCT-116 [10], in the test on HCT-116 [15] and with HCT-116 [17] was “Dose-dependent effect” in each case.
As to `CC(C)[C@@H]1CC[C@]2(C(=O)O)CC[C@]3(C)[C@H](CC[C@@H]4[C@@]5(C)C=C(C#N)C(=O)C(C)(C)[C@@H]5CC[C@]43C)[C@@H]12`, the IC50 in the test with SK-MEL-2 was 0.81 µM.
Take `C=C(C)[C@@H]1CC[C@]2(COC(C)=O)CC[C@]3(C)[C@H](CC[C@@H]4[C@@]5(C)CC[C@H](O[C@H]6O[C@H](CO)[C@@H](O)[C@H](O)[C@H]6O)C(C)(C)[C@@H]5CC[C@]43C)[C@@H]12`: in the test on DLD-1, the IC50 stood at 4.45 µM.
For the compound `C=C(C)[C@@H]1CC[C@]2(C(=O)O)CC[C@]3(C)[C@H](CC[C@@H]4[C@@]5(C)C/C(=C\c6cccnc6)C(=O)C(C)(C)[C@@H]5CC[C@]43C)[C@@H]12`, the concentration for half-maximal inhibition (IC50) was 2.6 µM with MCF7 [1]; 100 µM in test [4]; 1.97 µM in the test with HCT-116 [5]; 6.6 µM with PC-3 [11]; 4.9 µM in the test on MIA PaCa-2 [14]; 3.1 µM with A549 [19]. In addition, the “Ratio IC50” value in test [2] is recorded as 38.46; in test [7], 50.76; in test [12], 32.25; in test [16] it was 20.4; in test [21], 15.15. Besides, the inhibition of growth at 10 µM in the test on MIA PaCa-2 [3] was found to be 97%; with PC-3 [6], 67%; in the test with MCF7 [9] it was 97%; in the test with A549 [13] it was 94%; in the test on HCT-116 [20], 96%.
Take `C=C(C)[C@@H]1CC[C@]2(C(=O)O)CC[C@]3(C)[C@H](CC[C@@H]4[C@@]5(C)C/C(=C\c6ccsc6)C(=O)C(C)(C)[C@@H]5CC[C@]43C)[C@@H]12`: the IC50 in the test with MCF7 [1] was found to be 2.9 µM; in test [4] it was 20.7 µM; in the test with HCT-116 [5] it was 5.1 µM; in the test on PC-3 [11], 6.7 µM; in the test with MIA PaCa-2 [14] it was 5.3 µM; with A549 [19], 3.9 µM. For the same compound, the “Ratio IC50” value stood at 7.151 in test [2]; 4.066 in test [7]; 5.317 in test [12]; 3.913 in test [16]; 3.095 in test [21]. Moreover, the inhibition of growth at 10 µM came out at 76% in the test with MIA PaCa-2 [3]; 82% in the test on PC-3 [6]; 92% in the test with MCF7 [9]; 95% in the test on A549 [13]; 91% in the test with HCT-116 [20].
Turning to `CC(C)[C@@H]1CC[C@]2(C(=O)O)CC[C@]3(C)[C@H](CC[C@@H]4[C@@]5(C)C=C(Cl)C(=O)C(C)(C)[C@@H]5CC[C@]43C)[C@@H]12`, the half-maximal inhibitory concentration (IC50) with SK-MEL-2 worked out at 0.13 µM.
`C=C(C)[C@@H]1CC[C@]2(C(=O)OCC(N)(CO)CO)CC[C@]3(C)[C@H](CC[C@@H]4[C@@]5(C)CC[C@H](OC(C)=O)C(C)(C)[C@@H]5CC[C@]43C)[C@@H]12` came in with a concentration for half-maximal inhibition (IC50) in the test on A549 [22] of 2.5 µM.

As usually defined, the IC50 is the concentration needed to halve the response being measured.
